# Results from PubChem BioAssay AID463210 (The Scripps Research Institute Molecular Screening Center, 2010).
# Out of some 330,000 compounds screened, about 300 (0.091%) were called active. This is one part of a sample in which actives are shown more often than they occur.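 How the source made its calls: active means percent activation above the screen-wide mean plus 3 SD (cut at about 25% in these data); inactive means the rest.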
# Target: Caspase-7 (Homo sapiens) (UniProt P55210)
# Experiment: procaspase-7 activators, primary screen, counter-screen for procaspase-3 activator project, biochemical, absorbance, HTS, human (AID 463210)
# Settings: recombinant procaspase-7, Ac-DEVD-pNA absorbance 405 nm; at 8.5 µM; hits give high values; D23A/D198A/D206A triple mutant, cannot self-cleave; scale: DMSO 0, 5 µM enzyme 100
# In short: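 Assay system – Uncleavable procaspase-7 mutant enzyme · Quantity – 2 µM procaspase-7 mutant as dispensed · Times – 1 h preincubation, 2 h reaction · Dosing – single nominal 8.5 µM compound dose, 0.8% DMSO final · Buffer or medium – Zinc-free 50 mM HEPES buffer, pH 7.4, with NaCl and Triton X-100 · Detection – Epi-absorbance of released pNA at 405 nm, two timepoints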
# Chain of Caspase-7 (Homo sapiens) (P55210 whole entry D23A/D198A/D206A): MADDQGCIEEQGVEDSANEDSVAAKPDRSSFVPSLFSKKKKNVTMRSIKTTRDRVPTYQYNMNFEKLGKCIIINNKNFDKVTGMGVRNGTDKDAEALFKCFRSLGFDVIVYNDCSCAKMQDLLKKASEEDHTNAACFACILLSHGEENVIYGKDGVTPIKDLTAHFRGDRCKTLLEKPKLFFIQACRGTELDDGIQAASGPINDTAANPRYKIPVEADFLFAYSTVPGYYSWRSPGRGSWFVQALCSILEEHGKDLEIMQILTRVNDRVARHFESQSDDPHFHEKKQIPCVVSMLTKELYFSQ
row,SMILES,activation
1,COc1ccc(N2CCN(C(=O)Cn3cnc4sc(C)c(S(=O)(=O)N5CCOCC5)c4c3=O)CC2)cc1,7.13% (inactive)
2,COCC1CCCN(C(=O)c2ccc3oc(C(C)C)nc3c2)C1 (stereo not drawn),-9.62% (inactive)
3,COc1ccc(/C=N/Nc2ccccc2C(=O)O)cc1,-19.5% (inactive)
4,COc1ccc(NC(=O)C2CCN(S(=O)(=O)c3ccc4[nH]c(=O)oc4c3)CC2)c(OC)c1,-1.26% (inactive)
5,COc1ccc(CNC(=O)COC(=O)CCS(=O)(=O)c2ccc(C)cc2)cc1OC,6.34% (inactive)
6,CCCCn1c(-c2cccc(C)c2)nc2cc3[nH]c(=O)c(C(C)C)nc3cc21,11.3% (inactive)
7,CCN(CC)c1ccc(C(=O)Nn2c(C)nc3ccccc3c2=O)cc1,-1.52% (inactive)
8,CC(C)C[C@@H](COc1ccccc1)N1CCN(CC(C)C)CCC1=O,-4.75% (inactive)
9,COC(=O)Cc1c(C)c2ccc(OCC(=O)NCc3ccc4c(c3)OCO4)cc2oc1=O,13.2% (inactive)
10,CC1(C)Cc2c(C#N)c(SCc3nc4ccccc4[nH]3)nc(N3CCOCC3)c2CO1,33% (active)
11,Cc1cc(C)c(C)c(S(=O)(=O)N2CCN(C(=O)c3ccc4c(=O)n5c(nc4c3)CCC5)CC2)c1C,0.83% (inactive)
12,O=[N+]([O-])c1cc(Cl)cc(/C=N/NC(=S)Nc2cc(S(=O)(=O)N3CCOCC3)ccc2Cl)c1O,-6.79% (inactive)
13,COc1ccc(COCCN2CCN(S(=O)(=O)c3ccccc3)CCC2=O)cc1,-12.7% (inactive)
14,CCOC(=O)/C=C/c1ccc(C(F)(F)F)cc1S(=O)(=O)NC(C)(C)C,2.37% (inactive)
15,COc1ccc(-c2onc3ccc(C(C)=O)cc23)cc1,68.7% (active)
16,O=C(NCCCO)/C(=C\C=C\c1ccccc1)NC(=O)c1ccccc1Cl,0.01% (inactive)
17,COc1cccc(NC(=O)Cn2c3ccccc3c3nc4n(c(=O)c32)CCS4)c1,9.71% (inactive)
18,O=C(c1cn(-c2ccccc2)nc1-c1cccnc1)N1CCN(S(=O)(=O)c2ccccc2F)CC1,11.3% (inactive)
19,C/C(=N/NC(=O)CSc1ccccn1)c1ccc([N+](=O)[O-])cc1,1.61% (inactive)
20,COc1ccc(N2CCN(S(=O)(=O)c3cc4c5c(c3)C(C)C(=O)N5CCC4)CC2)cc1 (stereo not drawn),4.7% (inactive)

row,SMILES,activation
1,N#Cc1ccccc1CN1C(=O)S/C(=C/c2cccn2-c2cccc(C(=O)O)c2)C1=O,-18.8% (inactive)
2,CCCCS(=O)c1snnc1C (stereo not drawn),-3.16% (inactive)
3,COc1ccc(/C=N/Nc2nc(-c3ccc(C)cc3)c(C#N)c(=O)[nH]2)cc1,1.13% (inactive)
4,CC1CCN(C(=O)Cn2nnnc2CN2CCOCC2)CC1,0.88% (inactive)
5,COc1ccccc1N1CCN(C(=O)c2ccc(NC3=NC4CS(=O)(=O)CC4S3)cc2)CC1 (stereo not drawn),5.2% (inactive)
6,COc1ccc(C2=NS(=O)(=O)N(C)C(C(=O)N(C)Cc3ccccc3)=C2)cc1,1.33% (inactive)
7,O=C(Cn1cncn1)N/N=C/c1c2ccccc2cc2ccccc12,-18.1% (inactive)
8,COc1ccccc1CNC(=O)COC(=O)CNS(=O)(=O)c1ccc(NC(C)=O)cc1,7.44% (inactive)
9,Cc1ccc(S(=O)(=O)N2CCC3(CC2)OCCO3)c(C)c1,7.32% (inactive)
10,CCCNC(=S)N1CCCC(c2nc3ccccc3[nH]2)C1 (stereo not drawn),6.91% (inactive)
11,CC1=NN(C(N)=S)C(=O)C1N=Nc1cc(Cl)ccc1Cl (stereo not drawn),42% (active)
12,CCN(CC)c1ccc2oc(=O)c(C)nc2c1,40.2% (active)
13,COc1ccc(Nc2ncnc3ccc(Br)cc23)c(OC)c1,-0.33% (inactive)
14,COc1ccc(Nc2ncnc3sc(C)cc23)cc1,4.02% (inactive)
15,CCOC(=O)c1cccc(NC(=O)c2ccc(F)cc2F)c1,-3.97% (inactive)
16,O=C(NCCc1ccco1)c1ccc(OCc2cn3ccccc3n2)cc1,15.8% (inactive)
17,CCCCCCCCCCOC(=O)Cn1c(COc2ccc(C)cc2)[n+](C)c2ccccc21,0.03% (inactive)
18,COc1ccc(CN(C(=O)CSc2nnc(-c3ccc(OC)c(OC)c3)o2)c2ccc(F)cc2)cc1,-3.3% (inactive)
19,Cc1cc(Cl)c2oc(C(=O)N3CCC(O)(c4ccccc4)CC3)c(C)c2c1,-0.4% (inactive)
20,Fc1ccc(N2N=C(c3cccs3)CC2c2ccco2)c(F)c1 (stereo not drawn),51% (active)

row,SMILES,activation
1,COc1cccc2cc(C(C)N(CCCN3CCOCC3)C(=O)Nc3ccc(Cl)cc3)oc12 (stereo not drawn),3.94% (inactive)
2,Cc1ccc(S(=O)(=O)N2C[C@@H]3CCCC[C@@H]3[C@@H](C)[C@H]2c2cn(Cc3ccccc3)c3ccc(F)cc23)cc1,6.02% (inactive)
3,Cc1[nH]n(C(N)=S)c(=O)c1N=Nc1ccc(Cl)cc1Cl,-4.08% (inactive)
4,Cc1ccc(C)c(NS(=O)(=O)c2c(C)[nH]c(C)c2C(=O)N2CCCCC2)c1,4.13% (inactive)
5,CSCCC(NS(=O)(=O)c1ccc(C)cc1)C(=O)N1CCCC1 (stereo not drawn),0.13% (inactive)
6,Cc1ccc2c(CC(=O)NCc3cccs3)coc2c1,-3.04% (inactive)
7,COc1ccccc1N1N=C(c2cccs2)CC1c1ccccc1 (stereo not drawn),-22.6% (inactive)
8,NC(=O)C1CCN(Cc2nc3c(Br)cc(Br)cc3c(=O)[nH]2)CC1,-6.52% (inactive)
9,C=CCN(C(=O)Nc1ccc2oc(C)nc2c1)c1ccccc1,-21.8% (inactive)
10,COc1ccc(OCc2cc(C(=O)N3CCCC3)no2)c2ccccc12,-1.07% (inactive)
11,CC(C)C(=O)N1CCN(c2nc(-c3ccccc3)c3c(c2C#N)CC(C)(C)OC3)CC1,12.1% (inactive)
12,COc1cc(OC)cc(C(=O)NC2CCN(C(=O)N3c4ccccc4Sc4ccccc43)CC2)c1,2.43% (inactive)
13,CN1CCN(c2ccccc2NC(=O)COc2ccc(C3CCCCC3)cc2)CC1,6.3% (inactive)
14,O=c1c2ccccc2ccc2ccc(P(=O)(O)O)cc12,4.72% (inactive)
15,Cc1ccc(CSCCNC(=O)CN(c2ccc(F)cc2)S(C)(=O)=O)cc1,-2.84% (inactive)
16,O=C(O)CCN(Cc1ccccc1)S(=O)(=O)c1c(Cl)cccc1Cl,3.54% (inactive)
17,Cc1ccccc1NC(=O)CSC1=NCCN1,9.38% (inactive)
18,COc1ccc(OC)c(S(=O)(=O)Nc2cccc(-c3ccc4nncn4n3)c2)c1,5.81% (inactive)
